Active and inactive are the calls of the source.
Tests used:
[1] = tested on: Mus musculus; experiment: Anticonvulsant activity against pentylenetetrazole-induced seizure in albino Swiss (CD-1) mouse assessed as delay in onset of seizures at 15 mg/kg, ip administered 60 mins prior to PTZ challenge; type: functional; conditions: route intraperitoneal
How it was run: (§1)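 Male CD-1 mice (18–22 g) given compound or vehicle i.p. 60 min before PTZ 100 mg/kg s.c. Each mouse was then caged alone and watched for 30 min for clonic seizures, meaning whole-body clonus lasting >3 s with loss of righting reflex. Recorded: latency to first clonus, number of seizure episodes, and deaths within 30 min. Analysis: ANOVA/Dunnett or t-test; mortality by Fisher's exact test; 7–10 mice per group.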

[2] = tested on: Mus musculus; experiment: Anticonvulsant activity against pentylenetetrazole-induced seizure in albino Swiss (CD-1) mouse assessed as delay in onset of seizures at 30 mg/kg, ip administered 60 mins prior to PTZ challenge; type: functional; conditions: route intraperitoneal; how it was run: as §1
[3] = tested on: Mus musculus; experiment: Anticonvulsant activity against pentylenetetrazole-induced seizure in albino Swiss (CD-1) mouse assessed as decrease in seizure episodes at 15 mg/kg, ip administered 60 mins prior to PTZ challenge; type: functional; conditions: route intraperitoneal; how it was run: as §1
[4] = tested on: Mus musculus; experiment: Anticonvulsant activity against pentylenetetrazole-induced seizure in albino Swiss (CD-1) mouse assessed as decrease in mortality rate at 30 mg/kg, ip administered 60 mins prior to PTZ challenge; type: functional, organism-based; design: dose 30 mg/kg; how it was run: as §1
[5] = tested on: Mus musculus; experiment: Anticonvulsant activity against pilocarpine-induced seizure in albino Swiss (CD-1) mouse assessed as prolongation of latency time to seizures at 70 mg/kg, ip administered 60 mins before pilocarpine challenge; type: functional; conditions: route intraperitoneal
How it was run: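 CD-1 mice received compound or vehicle (1% Tween 80) i.p. 60 min before pilocarpine 400 mg/kg i.p. Scopolamine butylbromide 1 mg/kg i.p. was given 45 min before pilocarpine. 7–8 mice per group; Student's t-test versus vehicle; mean ± SEM.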

[6] = tested on: Mus musculus; experiment: Anticonvulsant activity against pilocarpine-induced seizure in albino Swiss (CD-1) mouse assessed as prolongation of latency time to death at 70 mg/kg, ip administered 60 mins before pilocarpine challenge; type: functional; conditions: route intraperitoneal
How it was run: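 Male CD-1 mice dosed i.p. with compound or vehicle (1% Tween 80). Scopolamine butylbromide 1 mg/kg i.p. given 45 min before pilocarpine; pilocarpine 400 mg/kg i.p. given 60 min after compound. Observed 1 h. Latency to tonic-clonic seizure and latency to death recorded, cut-off 60 min. 7–8 mice per group, mean ± SEM, Student's t-test against vehicle.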

[7] = tested on: Mus musculus; experiment: Toxicity in albino Swiss (CD-1) mouse assessed as motor impairment at 30 to 100 mg/kg, ip measured after 60 mins by rotarod test; type: organism-based; design: dose 30-100 mg/kg, route intraperitoneal; conditions: in vivo, 1 h
How it was run: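 Mice were trained for 3 days at 18 rpm on a rod of 2 cm diameter. At least 24 h after the last training, they were given 30 or 100 mg/kg or vehicle (1% Tween 80) i.p. 60 min before testing at 6, 18, then 24 rpm. Impairment was defined as failing to stay on the rod for 1 min; mean time on the rod was recorded.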

[8] = tested on: Mus musculus; experiment: Anticonvulsant activity in albino Swiss (CD-1) mouse assessed as protection against seizures at 100 mg/kg, ip after 60 mins by electroconvulsive threshold test; type: functional, organism-based; design: dose 100 mg/kg
[9] = tested on: Mus musculus; experiment: Toxicity in albino Swiss (CD-1) mouse assessed as mortality at 100 mg/kg, ip measured after single electroconvulsive electroshock exposure; type: organism-based; design: dose 100 mg/kg, route intraperitoneal; conditions: in vivo
How it was run: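 Male CD-1 mice given 100 mg/kg i.p. 60 min before electroconvulsive threshold testing. Groups shocked at graded currents to give 10–90% of animals with seizures; CS50 for tonic hind-limb extension estimated by log-probit. Mortality noted after a single electroconvulsive shock, compared with controls.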

[10] = tested on: Mus musculus; experiment: Anticonvulsant activity in albino Swiss (CD-1) mouse assessed as protection against electrically-induced tonic hind limb extension at 30 mg/kg by maximal electroshock test; type: functional, organism-based; design: dose 30 mg/kg; conditions: Hindlimb
How it was run: (§2)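 Mice received a 25 mA, 0.2 s stimulus through auricular electrodes. The endpoint was tonic extension of the hind limbs after a single shock, scored in vehicle- and drug-treated groups.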

[11] = tested on: Mus musculus; experiment: Anticonvulsant activity in albino Swiss (CD-1) mouse assessed as decrease in animals with tonic hind limb extensions at 100 mg/kg by maximal electroshock test; type: functional; conditions: Hindlimb; how it was run: as §2
[12] = Toxicity in albino Swiss (CD-1) mouse assessed as mortality at 100 mg/kg measured after electroshock exposure; type: organism-based; design: dose 100 mg/kg; conditions: in vivo, read-out: Activity
How it was run: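 Male CD-1 mice given 100 mg/kg i.p. 60 min before the maximal electroshock test. Stimulus 25 mA for 0.2 s through auricular electrodes; endpoint tonic hind-limb extension. Deaths after the shock compared with the vehicle group.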

[13] = tested on: Mus musculus; experiment: Anticonvulsant activity against pentylenetetrazole-induced seizure in albino Swiss (CD-1) mouse assessed as decrease in seizure episodes at 100 mg/kg, ip administered 60 mins prior to PTZ challenge; type: functional; conditions: route intraperitoneal
How it was run: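 Male CD-1 mice, 18–22 g, given compound or vehicle i.p. 60 min before PTZ 100 mg/kg s.c. Each mouse observed alone for 30 min for clonic seizures: whole-body clonus over 3 s with loss of righting reflex. Read-outs: latency to first clonus, number of seizure episodes, and deaths within 30 min. Groups of 7–10 mice, compared with vehicle.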

[14] = tested on: Mus musculus; experiment: Anticonvulsant activity against pentylenetetrazole-induced seizure in albino Swiss (CD-1) mouse assessed as decrease in mortality rate at 30 to 100 mg/kg, ip administered 60 mins prior to PTZ challenge; type: functional, organism-based; how it was run: as §1
[15] = tested on: Mus musculus; experiment: Anticonvulsant activity in albino Swiss (CD-1) mouse assessed as current intensity required to induce 50% tonic hind limb extensions at 100 mg/kg, ip after 60 mins by electroconvulsive threshold test (reference value: 6.61 mA); type: functional, Hindlimb; conditions: route intraperitoneal
[16] = tested on: Mus musculus; experiment: Anticonvulsant activity in albino Swiss (CD-1) mouse assessed as protection against electrically-induced tonic hind limb extension at 30 to 100 mg/kg measured after single electroshock by maximal electroshock test; type: functional, organism-based; conditions: Hindlimb; how it was run: as §2
[17] = tested on: Mus musculus; experiment: Anticonvulsant activity against pentylenetetrazole-induced seizure in albino Swiss (CD-1) mouse assessed as prolongation of latency time to first seizure episode at 100 mg/kg, ip administered 60 mins prior to PTZ challenge; type: functional; conditions: route intraperitoneal; how it was run: as §1
[18] = tested on: Mus musculus; experiment: Anticonvulsant activity against pentylenetetrazole-induced seizure in albino Swiss (CD-1) mouse assessed as prolongation of latency time to first seizure episode at 30 mg/kg, ip administered 60 mins prior to PTZ challenge; type: functional, organism-based; design: dose 30 mg/kg; how it was run: as §1

Row | SMILES | Activity [1] [%] | Activity [2] [%] | inhibition in vivo at 15 mg/kg [3] [%] | inhibition [4] | Activity [5] [%] | Activity [6] [%] | Activity [7] | Activity [8] | Activity [9] | Activity [10] | inhibition in vivo at 100 mg/kg [11] [%] | mortality [12] [%] | inhibition in vivo at 100 mg/kg [13] [%] | inhibition [14] | CS50 [15] [mA] | Activity [16] | Activity [17] [%] | Activity [18]
1 | NCCC(C(=O)NCc1ccc(Cl)cc1)N1CCN(C(c2ccccc2)c2ccccc2)CC1 (centres undefined) | 58 | 217 | 58 | Active | 113.4 | 71.1 | Non-toxic | inactive | Toxic | inactive | 44 | 65 |  |  |  |  |  | 
2 | NCCC(C(=O)NCc1ccccc1Cl)N1CCN(C(c2ccccc2)c2ccccc2)CC1 (centres undefined) |  |  |  |  |  |  | Non-toxic |  |  |  |  |  | 53 | Active | 6.22 | inactive | 100 | inactive

— ChEMBL document CHEMBL3286252, “Synthesis, biological evaluation and structure-activity relationship of new GABA uptake inhibitors, derivatives of 4-aminobutanamides” (Eur J Med Chem, 2014)
